5 compounds from ChEMBL document CHEMBL1122190, “Mammary tumor inhibiting effect of 3,3'-diacetoxy-alpha, beta-dialkylstilbenes and of related stilbene oxides” (1982) can be followed below.

In test [1] the target is T1, Estrogen receptor (Mus musculus) (UniProt O08537+P19785). Kind of test: Uterotrophic activity in mice at 1000 ug dose. The class given is functional, tissue-based. To be noted: Uterus. The essentials: (§1)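 Dorfman uterine weight test in immature female NMRI mice (20 days old at start, 10-12 g; ten per group). Compound given sc daily in olive oil for 3 days. Animals killed 24 h after last injection; uteri removed, dried at 100 °C for 24 h and weighed.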

The test system of test [2] is Mus musculus. Description: Effect on estrogen and progesterone receptors positive hormone-dependent postmenopausal human mammary carcinoma tumor growth in nude mice at 3.0 mg/kg/day. The class given is functional. A digest of the protocol: (§2)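 Nude mice carried serially transplanted hormone-dependent human mammary carcinoma. Compounds in olive oil were given sc 6 times a week for 4-5 weeks. Two tumor diameters were measured weekly, and size at treatment start was set as 1. Tumor size was averaged after 5 weeks of therapy.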

Test [3] concerns the target T1, Estrogen receptor (Mus musculus). Description: Antiuterotrophic activity in mice at 100 ug dose. The class given is functional. A digest of the protocol:
(§3)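 Dorfman uterine weight test in immature female NMRI mice, ten per group, 20 days old and 10-12 g at start. Compounds were given in olive oil sc once daily for 3 days. Mice were killed 24 h after the last injection, and uteri were removed, dried at 100 °C for 24 h and weighed.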

For test [4] the target is unchanged. Kind of test: Antiuterotrophic activity in mice at 5 ug dose. The class given is functional. A digest of the protocol:
as §3

Test [5] concerns Estrogen receptor (Bos taurus). Description: In vitro relative binding affinity for Estrogen receptor compared to [3H]estradiol.
Test [6] addresses T1, Estrogen receptor (Mus musculus). Kind of test: Uterotrophic activity in mice at 100 ug dose. The following applies: Uterus. In kind it is functional, tissue-based. A digest of the protocol:
as §3

The target is the same in test [7]. Kind of test: Uterotrophic activity in mice at 10 ug dose. In kind it is functional, tissue-based. The following applies: Uterus. A digest of the protocol:
as §3

Test [8] shares this target. Description: Percent inhibition of estrone-stimulated uterine growth in immature mouse at 100 ug dose. The class given is functional. A digest of the protocol: as §3
The target is the same in test [9]. Kind of test: Percent inhibition of estrone-stimulated uterine growth in immature mouse at 50 ug dose. The class given is functional. The essentials: as §3
The target is the same in test [10]. Kind of test: Percent inhibition of estrone-stimulated uterine growth in immature mouse at 5 ug dose. The class given is functional. A digest of the protocol: as §3
For test [11] the target is unchanged. Kind of test: Antiuterotrophic activity in mice at 50 ug dose. In kind it is functional. The essentials: as §3
Test [12] shares this target. Kind of test: Uterotrophic activity in mice at 500 ug dose. The class given is functional, tissue-based. To be noted: Uterus. A digest of the protocol: as §1
Test [13] has the same target. Description: Uterotrophic activity in mice at 50 ug dose. The class given is functional, tissue-based. The following applies: Uterus. The essentials: as §1
Test [14] has as its system Mus musculus. Kind of test: Effect on estrogen and progesterone receptors positive hormone-dependent postmenopausal human mammary carcinoma tumor growth in nude mice at 2.6 mg/kg/day. In kind it is functional. The essentials: as §2
Test [15] deals with T1, Estrogen receptor (Mus musculus). Description: Uterotrophic activity in mice at 1 ug dose. In kind it is functional, tissue-based. The following applies: Uterus. A digest of the protocol: as §3
For test [16], the system named is Rattus norvegicus. Kind of test: Effect on DMBA-induced hormone-dependent mammary carcinoma tumor growth in rats at 1.0 mg/kg/day. The class given is functional. The essentials:
(§4)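 Female Sprague-Dawley rats received a single 20 mg DMBA dose by gastric intubation at 50 days of age. About 4 weeks later, rats bearing at least one tumor >140 mm² were grouped in tens. Compounds in olive oil were given sc 6 times a week for 28 days. Tumor area (length × width) was measured twice weekly.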

In test [17] the test system is Rattus norvegicus. Kind of test: Effect on DMBA-induced hormone-dependent mammary carcinoma tumor growth in rats at 1.0 mg/kg/day (initial tumor number). In kind it is functional. A digest of the protocol:
as §4

For test [18], the system named is Rattus norvegicus. Kind of test: Percent unchanged DMBA-induced hormone-dependent mammary carcinoma in rats at 1.0 mg/kg/day. In kind it is functional. A digest of the protocol: as §4
Test [19] relates to Rattus norvegicus. Kind of test: Percent remission of DMBA-induced hormone-dependent mammary carcinoma in rats at 4.0 mg/kg/day. The class given is functional. A digest of the protocol:
as §4

Test [20] has as its system Rattus norvegicus. Kind of test: Effect on DMBA-induced hormone-dependent mammary carcinoma tumor growth in rats at 4.0 mg/kg/day (initial tumor number). The class given is functional. A digest of the protocol: as §4
For test [21], the system named is Mus musculus. Description: Effect on estrogen and progesterone receptors positive hormone-dependent postmenopausal human mammary carcinoma tumor growth in nude mice at 2.0 mg/kg/day. The class given is functional. A digest of the protocol:
as §2

For test [22], the system named is Rattus norvegicus. Kind of test: Percent progression of DMBA-induced hormone-dependent mammary carcinoma in rats at 0.5 mg/kg/day (Percent of tumors with progression). In kind it is functional. A digest of the protocol:
as §4

Test [23] relates to Rattus norvegicus. Description: Effect on DMBA-induced hormone-dependent mammary carcinoma tumor growth in rats at 4.0 mg/kg/day. In kind it is functional. The essentials: as §4
The subject of test [24] is Rattus norvegicus. Description: Effect on DMBA-induced hormone-dependent mammary carcinoma tumor growth in rats at 0.5 mg/kg/day. The class given is functional. The essentials:
as §4

Test [25] has as its target T1, Estrogen receptor (Mus musculus). Kind of test: Uterotrophic activity in mice at 800 ug dose. To be noted: Uterus. The class given is functional, tissue-based. A digest of the protocol:
as §1

Test [26] has as its system Rattus norvegicus. Description: Effect on DMBA-induced hormone-dependent mammary carcinoma tumor number in rats at 0.5 mg/kg/day. The class given is functional. The essentials:
as §4

The test system of test [27] is Rattus norvegicus. Description: Percent partial remission of DMBA-induced hormone-dependent mammary carcinoma in rats at 1.0 mg/kg/day. In kind it is functional. The essentials: as §4
The test system of test [28] is Rattus norvegicus. Description: Percent progression of DMBA-induced hormone-dependent mammary carcinoma in rats at 4.0 mg/kg/day. In kind it is functional. A digest of the protocol:
as §4

For test [29], the system named is Rattus norvegicus. Description: Percent unchanged DMBA-induced hormone-dependent mammary carcinoma in rats at 4.0 mg/kg/day. The class given is functional. A digest of the protocol:
as §4

The subject of test [30] is Rattus norvegicus. Description: Effect on DMBA-induced hormone-dependent mammary carcinoma tumor growth in rats at 0.5 mg/kg/day (initial tumor number). In kind it is functional. The essentials: as §4
In test [31] the test system is Rattus norvegicus. Kind of test: Percent unchanged DMBA-induced hormone-dependent mammary carcinoma in rats at 0.5 mg/kg/day. In kind it is functional. The essentials: as §4
Test [32] has as its system Rattus norvegicus. Kind of test: Percent remission of DMBA-induced hormone-dependent mammary carcinoma in rats at 0.5 mg/kg/day. The class given is functional. A digest of the protocol:
as §4

For test [33], the system named is Rattus norvegicus. Kind of test: Percent progression of DMBA-induced hormone-dependent mammary carcinoma in rats at 1.0 mg/kg/day. The class given is functional. The essentials: as §4
In test [34] the test system is Rattus norvegicus. Description: Percent partial remission of DMBA-induced hormone-dependent mammary carcinoma in rats at 4.0 mg/kg/day. In kind it is functional. The essentials: as §4
Test [35] deals with Rattus norvegicus. Description: Percent partial remission of DMBA-induced hormone-dependent mammary carcinoma in rats at 0.5 mg/kg/day. In kind it is functional. The essentials: as §4
For test [36], the system named is Rattus norvegicus. Description: Effect on DMBA-induced hormone-dependent mammary carcinoma tumor number in rats at 1.0 mg/kg/day. In kind it is functional. A digest of the protocol: as §4
The test system of test [37] is Rattus norvegicus. Description: Effect on DMBA-induced hormone-dependent mammary carcinoma tumor number in rats at 4.0 mg/kg/day. In kind it is functional. The essentials:
as §4

In test [38] the target is T1, Estrogen receptor (Mus musculus). Description: Uterotrophic activity in mice at 80 ug dose. The class given is functional, tissue-based. To be noted: Uterus. The essentials: as §1
Test [39] shares this target. Description: Uterotrophic activity in mice at 8 ug dose. In kind it is functional, tissue-based. To be noted: Uterus. A digest of the protocol: as §1
Test [40] relates to Rattus norvegicus. Description: Percent remission of DMBA-induced hormone-dependent mammary carcinoma in rats at 1.0 mg/kg/day. The class given is functional. A digest of the protocol:
as §4

For test [41], the system named is Mus musculus. Kind of test: Effect on estrogen and progesterone receptors positive hormone-dependent postmenopausal human mammary carcinoma tumor growth in nude mice at 1.0 mg/kg/day dose. In kind it is functional. A digest of the protocol:
as §2

Test [42] relates to Mus musculus. Kind of test: Effect on estrogen and progesterone receptors positive hormone-dependent postmenopausal human mammary carcinoma tumor growth in nude mice at 2.4 mg/kg/day. In kind it is functional. A digest of the protocol: as §2
Test [43] deals with T1, Estrogen receptor (Mus musculus). Description: Antiuterotrophic activity in mice at 250 ug dose. In kind it is functional. The essentials:
as §3

Test [44] has the same target. Description: Percent inhibition of estrone-stimulated uterine growth in immature mouse at 25 ug dose. In kind it is functional. A digest of the protocol: as §3
The target is the same in test [45]. Description: Antiuterotrophic activity in mice at 25 ug dose. The class given is functional. The essentials: as §3
The target is the same in test [46]. Description: Percent inhibition of estrone-stimulated uterine growth in immature mouse at 250 ug dose. The class given is functional. A digest of the protocol:
as §3

T1 sequence (O08537 whole entry, looked up): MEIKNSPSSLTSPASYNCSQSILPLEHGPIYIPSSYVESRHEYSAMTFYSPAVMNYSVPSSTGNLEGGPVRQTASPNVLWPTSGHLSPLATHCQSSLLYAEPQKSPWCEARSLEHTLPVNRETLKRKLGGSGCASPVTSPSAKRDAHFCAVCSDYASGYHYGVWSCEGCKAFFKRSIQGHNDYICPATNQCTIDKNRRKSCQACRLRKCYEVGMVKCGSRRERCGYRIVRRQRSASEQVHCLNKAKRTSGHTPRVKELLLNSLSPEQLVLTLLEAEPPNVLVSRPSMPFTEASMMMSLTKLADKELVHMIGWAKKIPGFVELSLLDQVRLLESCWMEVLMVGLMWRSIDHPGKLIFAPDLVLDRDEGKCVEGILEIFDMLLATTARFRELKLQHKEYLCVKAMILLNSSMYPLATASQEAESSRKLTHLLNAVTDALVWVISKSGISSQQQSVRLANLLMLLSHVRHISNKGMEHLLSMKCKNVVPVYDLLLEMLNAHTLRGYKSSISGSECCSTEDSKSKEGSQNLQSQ
T1 sequence (P19785 whole entry, looked up): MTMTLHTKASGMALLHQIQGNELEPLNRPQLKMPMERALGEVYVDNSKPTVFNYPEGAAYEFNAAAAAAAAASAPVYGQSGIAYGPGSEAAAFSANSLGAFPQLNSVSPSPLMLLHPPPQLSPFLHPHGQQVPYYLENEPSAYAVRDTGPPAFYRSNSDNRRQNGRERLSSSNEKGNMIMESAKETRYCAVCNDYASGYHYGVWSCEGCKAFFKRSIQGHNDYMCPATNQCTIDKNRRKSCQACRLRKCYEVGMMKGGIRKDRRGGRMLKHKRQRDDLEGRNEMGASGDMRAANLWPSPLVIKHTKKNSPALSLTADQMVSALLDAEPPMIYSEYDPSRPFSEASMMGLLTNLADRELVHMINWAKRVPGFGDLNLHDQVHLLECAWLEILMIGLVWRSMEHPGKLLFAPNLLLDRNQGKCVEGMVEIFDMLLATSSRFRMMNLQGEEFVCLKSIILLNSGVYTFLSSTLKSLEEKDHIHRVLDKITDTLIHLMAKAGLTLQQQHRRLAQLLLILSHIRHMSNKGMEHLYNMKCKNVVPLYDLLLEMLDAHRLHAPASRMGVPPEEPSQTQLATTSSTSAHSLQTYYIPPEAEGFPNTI

Consider `CCCCC1(c2cccc(OC(C)=O)c2)OC1(CCCC)c1cccc(OC(C)=O)c1` (stereo unspecified), for which the Effect in test [1] was found to be 35.5; in test [3] it was 42.4; in test [4] it was 32.4; in test [6] it was 34.3; in test [7], 19.8; in test [11], 42. In test [2], the Tumor size is given as 3.37. The RBA in test [5] stood at 0.8%. In addition, the results for the inhibition in [8], in [9] and in test [10] were 0.4%, 2.2% and 38.8%, respectively.

Take `CC/C(=C(/CC)c1cccc(OC(C)=O)c1)c1cccc(OC(C)=O)c1`: the Effect in [12] is 42; in test [13] it was 27.4; in test [6] it was 32.7; in [7], 24.3; in test [15], 15.9. For the same compound, the RBA in test [5] was found to be 2.2%. Also, the Tumor size in test [14] is recorded as 2.3.

`CCC1(c2cccc(O)c2)OC1(CC)c1cccc(O)c1` (stereo unspecified): the Change in test [16] is given as -52%; in test [23] it was -16%; in test [24], 18%. In addition, the No. of tumors in test [17] was determined as 31; in test [20], 29; in test [26], 18; in test [30] it was 27; in test [36], 10; in test [37], 4. Moreover, the Tumors is given as 0% in test [18]; 61% in [19]; 13% in test [22]; 13% in [27]; 15% in [28]; 12% in test [29]. The Tumors in test [31] is 5%; in test [32], 69%; in test [33], 10%; in test [34] it was 12%; in [35] it was 13%; in [40], 76%. The Effect was 42.2 in [3]; 27.6 in test [4]; 43.6 in test [25]; 33 in [38]; 29.4 in test [39]; 33 in test [11]. The compound further displayed an RBA in test [5] of 5.4%. In addition, the Tumor size was 1.85 in [21] and 2.9 in test [41]. Besides, the values for the inhibition in test [8], in [9] and in [10] were 2.7%, 34.3% and 52.5%, respectively.

On to `CC(=O)Oc1cccc(C2(C)OC2(C)c2cccc(OC(C)=O)c2)c1` (stereo unspecified), for which, in test [42], the Tumor size turned out to be 2.72. Further, the Effect in test [43] was determined as 33.1; in test [12], 20.6; in test [3] it was 32.6; in test [4], 37.9; in test [6], 15; in [7], 17. Also, in [45], the Effect worked out at 36.1. In addition, the inhibition in test [44] was found to be 23%; in [8] it was 33.4%; in test [46], 31.7%; in [10], 17.4%. In [5], this compound returned an RBA of 0.8%.

As to `CC(=O)Oc1cccc(/C(C)=C(\C)c2cccc(OC(C)=O)c2)c1`, the Tumor size in test [42] is reported as 3.42. The same compound came in with an RBA in [5] of 0.4%.
